# Publication PMC10043961 (Biomedicine & Pharmacotherapy, 2023)
# pIC50: −log10 of the molar value. Values joined by “and” are separate entries in the source; they are usually repeats but may differ in a detail not shown here. Equal values may be shown once. “Also recorded” adds a separate entry of the source. Read-outs that look alike come from different tables or passages of the source.
# Tests used:
# [1] = tested on: pyrimidine synthesis (DHODH) in Vero E6 cells; test: Metabolomic analysis of Vero E6 cells, de novo pyrimidine synthesis; assay type: cell-based; details: 24 h; for Pyrimidine synthesis, UMP levels (in words): Vero E6, 10 µM
# How it was run: (§1)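 Vero E6 cells at 80% confluence were treated for 24 h with test compound (1, 5 or 10 µM) in regular culture medium, with DMSO as vehicle. Cells were washed with ice-cold PBS and scraped into ice-cold 80% methanol for LC-MS metabolomics. Metabolites were matched to an in-house database (10 ppm mass, 0.5 min retention time tolerance), and peak integration was manually curated.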
# [2] = Mouse pharmacokinetics: plasma and epithelial lining fluid; assay type: in vivo, mice
# How it was run: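 Female 6-week-old CD1 mice were dosed PO once daily for 7 days. […] Plasma and BAL were assayed by LC-MS/MS against spiked standard curves. ELF levels came from urea normalization (VELF = VBAL × UreaBAL/Ureaplasma). Free drug was calculated as total × fraction unbound from rapid equilibrium dialysis.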
# [3] = tested on: Vero E6 cells; details: for Drug-induced toxicity, LDH release (in words): Vero E6, 24 h; for Effect on cellular ATP levels (in words): Vero E6, Cell Titer Glo
# [4] = tested on: SARS-CoV-2; test: microbe, parasite or virus in culture; assay type: cell-based; details: Severe acute respiratory syndrome coronavirus 2, Vero
# [5] = tested on: ecto-5′-nucleotidase (NT5E) or (CD73); test: Western blot of NT5E; assay type: cell-based
# How it was run: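 Vehicle- and test compound-treated cells were lysed in RIPA buffer with protease inhibitors, and protein was measured by BCA in triplicate. Lysates were separated by SDS-PAGE and transferred to nitrocellulose. Membranes were blocked in 5% skim milk/TBS and probed with anti-NT5E/CD73 primary antibody.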
# [6] = tested on: SARS-CoV-2 (USA-WA1/2020); test: microbe, parasite or virus in culture; assay type: cell-based; details: for EC50: Severe acute respiratory syndrome coronavirus 2, Huh7.5, read-out: EC50(µM) (R^2); for pIC50: Severe acute respiratory syndrome coronavirus 2, Huh7.5, read-out: IC50, inhibitory viral replication concentration at 50%
# [7] = target: T1, SARS-CoV-2 Mpro (Severe acute respiratory syndrome coronavirus 2, UniProt P0DTD1); test: biochemical; details: for pIC50: IC50 against Mpro activity
# [8] = tested on: Vero E6 cells; details: Vero E6, 1–10 µM, 24 h
# [9] = tested on: SARS-CoV-2 viral clearance; details: patients hospitalized with COVID-19 ref 62; cited from earlier work
# [10] = tested on: SARS-CoV-2 double-stranded RNA; assay type: cell-based
# [11] = tested on: SARS-CoV-2; assay type: cell-based
# [12] = data from DrugBank ref 49; cited from earlier work
# [13] = tested on: SARS-CoV-2 double-stranded RNA; assay type: cell-based; remark: listed apart in the source
# [14] = cited from earlier work
# [15] = tested on: SARS-CoV-2 (USA-WA1/2020); assay type: cell-based
# [16] = tested on: purine synthesis pathway in Vero E6 cells; test: Metabolomic analysis of Vero E6 cells, purine synthesis pathway; assay type: cell-based; details: Vero E6, 1 and 5 µM
# How it was run: as §1
# [17] = in vitro; details: human
# [18] = target: T1, SARS-CoV-2 Mpro; assay type: binding
# [19] = read-out: Inhibition of Mpro activity
# [20] = mice, 10 mg/kg PO daily for 7 days, 10 mg/kg
structure (smiles),measurement,setting,value
O=C1C(O)=C([C@H]2CC[C@H](c3ccc(Cl)cc3)CC2)C(=O)c2ccccc21 [Atovaquone],"Pyrimidine synthesis, UMP levels versus orotate and dihydroorotate (in words)","[1]; Vero E6, 1 µM and 5 µM",does not inhibit pyrimidine synthesis
same,"Pyrimidine synthesis, UMP levels (in words)",[1],significant depletion in UMP levels
same,"Pyrimidine synthesis, UMP levels (in words)",[1]; listed as atovaquone,significant inhibition in pyrimidine synthesis
same,Cmax in mice compared to BID dosing in HIV infected volunteers,[2]; mice 20 mg/kg PO daily for 7 days versus human values of ref 57,2–5 fold
same,peak total plasma concentration,"[2]; mice, 20 mg/kg PO daily for 7 days",100 µg/mL
same,peak free epithelial lining fluid (ELF) concentration,"[2]; mice, 20 mg/kg PO daily for 7 days, urea normalized, 20 mg/kg",70 nM
same,peak free plasma level,"[2]; mice, 20 mg/kg PO daily for 7 days, 20 mg/kg",~44 nM
same,half-life,"[2]; mouse, in vivo",18 to 38 h
same,"Drug-induced toxicity, LDH release (in words)",[3],did not elicit substantial LDH release
same,pIC50,[4],7.70
same,"NT5E protein expression, quantification (in words)",[5]; 5 µM,significant decrease
same,NT5E expression (in words),[5]; atovaquone treated cells,significantly downregulated
same,EC50,[6],6.2 µM
same,pIC50,[6],5.17
same,inhibition at 50 µM,[7]; read-out: Inhibitory effect on Mpro activity,~35%
same,"Phospholipidosis, NBD-PE (in words)",[8],did not show phospholipidosis
same,primary endpoint: effect on SARS-CoV-2 viral clearance compared with placebo,[9],did not meet the primary endpoint
same,dsRNA staining compared to DMSO-treated control cells,[10],striking reduction in dsRNA staining
same,Viral replication in the presence of uridine (in words),[11],significant inhibition for viral replication regardless the uridine concentration
same,Protein bound,[12],> 99.9%
same,dsRNA staining compared to DMSO-treated control cells,[13],striking reduction in dsRNA staining
same,serum levels,[14],> 40 µM
same,Antiviral effect on SARS-CoV-2 replication (in words),[15],dose-dependent inhibition
same,"Free guanosine, inosine and adenosine levels (in words)",[16],"downregulation of adenosine, guanosine, and inosine levels"
same,"Free guanosine, inosine and adenosine levels (in words)",[16]; listed as atovaquone,significant depletion
same,CC50,[17],> 100 µM
COc1ccccc1Oc1c(NS(=O)(=O)c2ccc(C(C)(C)C)cc2)nc(-c2ncccn2)nc1OCCO [Bosentan],"Drug-induced toxicity, LDH release (in words)",[3],minimal impact
same,Effect on cellular ATP levels (in words),[3],minimal impact
same,Antiviral effect on SARS-CoV-2 replication (in words),[15],modest dose-dependent antiviral effects
COc1cccc2c1C(=O)c1c(O)c3c(c(O)c1C2=O)C[C@@](O)(C(C)=O)C[C@@H]3O[C@H]1C[C@H](N)[C@H](O)[C@H](C)O1 [Daunorubicin],"Drug-induced toxicity, LDH release (in words)",[3],toxic to cells at high doses
same,Antiviral effect on SARS-CoV-2 replication (in words),[15],dose-dependent inhibition
CCCCc1oc2ccc(NS(C)(=O)=O)cc2c1C(=O)c1ccc(OCCCN(CCCC)CCCC)cc1 [Dronedarone],"Drug-induced toxicity, LDH release (in words)",[3],particularly toxic at IC50 concentrations
same,EC50,[6],0.38 µM
same,pIC50,[6],6.42
same,Inhibition of Mpro activity (in words),[7],significant inhibition
same,pIC50,[7],4.74
same,inhibition at 50 µM,[7]; [19],50%
same,Antiviral effect on SARS-CoV-2 replication (in words),[15],dose-dependent inhibition
same,CC50,[17],20.2 µM
CCN(CC)C(=O)/C(C#N)=C/c1cc(O)c(O)c([N+](=O)[O-])c1 [Entacapone],Inhibition of Mpro activity (in words),[7],significant inhibition
same,pIC50,[7],5.05 and 5.04
same,inhibition at 50 µM,[7]; [19],50%
same,Mpro covalently modified,[18],15–20%
same,Antiviral effect on SARS-CoV-2 replication (in words),[15],did not elicit a reproducible antiviral effect
COC(=O)Nc1nc2ccc(C(=O)c3ccccc3)cc2[nH]1 [Mebendazole],time of maximum total plasma concentration after the last dose,"[2]; mice, 10 mg/kg PO daily for 7 days",≤ 90 min
same,maximum total plasma concentration,[2]; [20],697.67 ng/mL and 2.36 µM
same,peak free drug level in ELF,[2]; [20],~550 ng/mL and ~1.8 µM
same,"Drug-induced toxicity, LDH release (in words)",[3],absence of overt toxicity
same,Antiviral activity in Huh7.5 cells (in words),[6],lacks strong inhibitory activity; also recorded: less effective
same,Inhibition of Mpro activity (in words),[7],significant inhibition
same,pIC50,[7],4.72 and 4.70
same,peak plasma levels of patients,[14]; patients receiving 10 mg/kg every 6 h (total 40 mg/kg/day) ref 60,0.3 to 1.69 µM
same,Antiviral effect on SARS-CoV-2 replication (in words),[15],dose-dependent inhibition
same,CC50,[17],> 100 µM
O=C1c2c(O)ccc(O)c2C(=O)c2c(NCCNCCO)ccc(NCCNCCO)c21 [Mitoxantrone],"Drug-induced toxicity, LDH release (in words)",[3],did not elicit substantial LDH release
same,Antiviral effect on SARS-CoV-2 replication (in words),[15],dose-dependent inhibition
C[C@@H]1O[C@@H](O[C@H]2C[C@@H](O)[C@]3(CO)[C@H]4[C@H](O)C[C@]5(C)[C@@H](C6=CC(=O)OC6)CC[C@]5(O)[C@@H]4CC[C@]3(O)C2)[C@H](O)[C@H](O)[C@H]1O [Ouabain],"Drug-induced toxicity, LDH release (in words)",[3],absence of overt toxicity
same,EC50,[6],0.07 µM
same,pIC50,[6],7.12
same,Antiviral effect on SARS-CoV-2 replication (in words),[15],dose-dependent inhibition
same,IC50 against SARS-CoV-2 (in words),[15],low nanomolar range
same,CC50,[17],> 100 µM
C=C[C@H]1C[N@@]2CC[C@H]1C[C@@H]2[C@@H](O)c1ccnc2ccc(OC)cc12 [Quinidine],"Drug-induced toxicity, LDH release (in words)",[3],minimal impact
same,Effect on cellular ATP levels (in words),[3],minimal impact
same,Antiviral effect on SARS-CoV-2 replication (in words),[15],modest dose-dependent antiviral effects
COc1cccc(-c2ccc(NC(=O)C3=C(C(=O)O)CCC3)c(F)c2)c1 [vidofludimus],Viral replication in the presence of uridine (in words),[11],inhibitory activity was reversed with addition of uridine; also recorded: activity changed based on the uridine addition
